Screens from PubChem.
The full list was thinned out, with hits kept by preference.
INS promoter act: TRM-6 insulin promoter activation; TRM-6 cells, insulin promoter eGFP reporter, imaging; plate-scaled: unstimulated 0, stimulated control 100; activation, % at 2 µM; hit rate 0.81% among 130,000; AID 1296;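 active = activation at 2 µM above a set limit, confirmed on inspection of the cell images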;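 note: share of cells whose green reporter signal exceeds an intensity cutoff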
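Material: Human fetal islet-derived TRM-6 cells with tamoxifen-inducible insulin promoter–eGFP reporter | Medium: Low-glucose (5.5 mM) medium with tamoxifen | Probe or stimulus: Tamoxifen inducer, 0.75 µM, in seeding medium | Schedule: Tamoxifen pre-incubation 15 h overnight, then compound exposure 48 h at 37 °C | Detection: High-content imaging of fixed cells with Hoechst nuclear stain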
* = called active by the depositor.

SMILES	INS promoter act
O=C(COc1ccc(N2CC(C(=O)O)CC2=O)cc1)Nc1cccc(C(F)(F)F)c1 (stereo not drawn)	312
Cc1nc(SCc2ccccc2)c(C(F)(F)F)c(=O)[nH]1	0
C=C(C)COc1ccc2c3c(c(=O)oc2c1OCC(=C)C)CCC3	143*
Cc1cccc(OCc2nnc(NC(=O)c3cccs3)s2)c1	6
CCOc1cc(N(CC)CC)ccc1/C=C(/C#N)c1nc2ccccc2[nH]1	233*
Cc1nnc(SCC(=O)NCc2ccco2)n1Cc1ccccc1	7
COC(=O)CCN(C(=O)c1ccc(OC(C)=O)cc1)c1ccccn1	76*
N/C(=N\OC(=O)CCc1ccccc1)c1ccc(Br)cc1	10
Cc1ccccc1NC(=O)c1cccc2nc3ccccc3nc12	233*
CN1/C(=C\C(=O)C(F)F)C(C)(C)c2ccccc21	5
CCOc1cc(-c2noc(CCC(=O)Nc3cccnc3)n2)ccc1OC	-3
COc1ccc(NC(=O)CSc2nnnn2C)cc1	-7
CCC(=O)N1CCc2cc(S(=O)(=O)CCC(=O)Nc3c(C)n(C)n(-c4ccccc4)c3=O)ccc21	292
O=c1c2ccccc2nc(-c2ccco2)n1Cc1ccccc1	0
COC(=O)c1c(-n2c(C)cc(C=O)c2C)sc2c1CCCC2	-10
O=C(COC(=O)C1CC2C=CC1C2)Nc1ccccc1F (stereo not drawn)	-6
CS(=O)(=O)N1CCC(C(=O)Nc2ccc(Br)cc2F)CC1	-3
CCOc1ccc(Cl)cc1S(=O)(=O)n1nnc2ccccc21	169
COC(=O)CSc1nnc(-c2ccccc2OC)n1-c1ccc(C)cc1	9
O=C(Nc1cnccn1)Nc1cccc(Cl)c1Cl	-7
COc1ccc(NC(=O)CSc2nc3ccccc3c(=O)n2CCCN2CCCCC2)c(OC)c1	0
CC(C)(C)c1cc(C(=O)NCc2ccccc2)ccn1	-90
O=C(CCCCl)NC(=S)Nc1cc(C(F)(F)F)ccc1N1CCOCC1	-2
CCOC(=O)Nc1sc(C)c(C)c1C(=O)OCC	0
S=c1[nH]nc(-c2ccco2)n1Cc1ccccc1	407*
SMILES	INS promoter act
CC(C)NC(=O)c1cc2ccccc2o1	-27
COCCNC(=O)Cn1c(=O)n(CCCCCC(=O)NCc2ccc3c(c2)OCO3)c(=O)c2sccc21	-72
CCN1CCN(S(=O)(=O)c2cc(C)c(OC)cc2C)CC1	-57
CN(C)S(=O)(=O)c1ccc(Oc2ccccc2)cc1	475*
Clc1cccc2c1Sc1ccccc1CC2N1CCNCC1 (stereo not drawn)	3
COc1cc(-c2nc(CN3CCN(CC(C)C)C(=O)[C@@H]3C)c(C)o2)ccc1F	270*
C=C(C)Cn1c(SCC(=O)O)nnc1-c1ccc(OC)cc1	-3
O=c1cc(O)nc(SCc2ccccc2)[nH]1	525*
CC[N+]1=C(C)C(C)(C)c2cc(C)ccc21	488*
CCCCCN1N=C(C)CC1=O	-67
Cc1ccc(C2(C)NC(=O)N(CC(=O)Nc3cc(S(=O)(=O)N4CCOCC4)ccc3C)C2=O)cc1 (stereo not drawn)	0
COc1ccc(/C=C2/C(=O)N=C3SCCN32)cc1	3
Cc1ccc(-c2nnc3c(C(F)(F)F)nc4ccccc4n23)cc1	4
O=C(NCCc1nnc2ccc(NCc3ccc(F)cc3)nn12)c1ccccc1	-6
Cc1ccc(N/C=C(/C#N)c2ccsc2)cc1C	7
O=S(=O)([O-])CCC[n+]1c(/C=C\Nc2ccccc2)oc2ccc(-c3ccccc3)cc21	376*
CCN(CC)C(=S)SCC(=O)c1ccc(Br)cc1	381*
COc1ccc(CCNC(=O)/C=C/C(=O)O)cc1	0
COC(=O)c1ccc(-c2ccco2)n1Cc1nc(-c2ccc(OC)c(OC)c2)oc1C	0
COc1cc(C(c2nnnn2C(C)(C)C)N2CCN(c3nc4ccccc4s3)CC2)ccc1O (stereo not drawn)	7
Cc1nc2nc(COc3ccccc3)nn2c(C)c1Cl	456*
O=c1c2cn[nH]c2[nH]c(=S)n1-c1ccccc1F	-20
O=C(CC1Sc2ccccc2NC1=O)NCc1cccc(Cl)c1 (stereo not drawn)	115
CC(OC(=O)C1=COCCO1)C(=O)Nc1ccccc1C#N (stereo not drawn)	5
O=C(Nc1ccc(N2CCOCC2)cc1)c1ccccc1SCC(=O)N1CCCC1	0
Cn1c(=O)[nH]c(=O)c2c1nc(CN1CCN(c3ccc(F)cc3)CC1)n2CCc1ccccc1	329
CCCCCNC(=O)C(C)Sc1ccc(Cl)cc1 (stereo not drawn)	164
